Source: ChEMBL document CHEMBL3124924, “Bifunctional ethyl 2-amino-4-methylthiazole-5-carboxylate derivatives: synthesis and in vitro biological evaluation as antimicrobial and anticancer agents” (2014)
In brackets after ≈: the same amount, converted by molar mass.

tested on: NCI-H522; experiment: Cytotoxicity against human NCI-H522 cells assessed as growth inhibition at 10 uM after 48 hrs by SRB assay; assay type: functional; details: NCI-H522, 48 h, read-out: GI
Procedure, shortened: (§1)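 NCI-60 one-dose primary screen run by the NCI Drug Evaluation Branch across the full 60-line panel. Single high-dose treatment with 48 h continuous drug exposure. Cell growth estimated by sulforhodamine B protein staining. Results given as percent growth of treated cells and expressed as percentage growth inhibition.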

SMILES | inhibition of growth at 10 µM
Cc1nc(N)sc1C(=O)Nc1ccc(F)cc1 | 9.55%

tested on: Escherichia coli; experiment: Antibacterial activity against Escherichia coli ATCC 25922 assessed as growth inhibition at 1 mg/mL after 24 hrs by agar-cup diffusion method; assay type: functional; details: ATCC 25922, 24 h, read-out: DIZ
Procedure, shortened: (§2)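 Agar-cup diffusion: 1 mL of 6 h broth culture seeded per 100 mL molten sterile agar at 45 °C and poured into plates. 8 mm cups cut, each filled with 0.1 mL of 1 mg/mL test solution. Incubated 37 °C for 24 h, 48 h for C. albicans. DMSO control per organism. Inhibition zone diameter in mm, mean of three measurements.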

SMILES | zone of inhibition at 1000 µg/mL
Cc1nc(N)sc1C(=O)Nc1ccc(F)cc1 | > 13 mm

tested on: HT-29; experiment: Cytotoxicity against human HT-29 cells assessed as growth inhibition at 10 uM after 48 hrs by SRB assay; assay type: functional; details: HT-29, 48 h, read-out: GI; procedure, shortened: as §1

SMILES | inhibition of growth at 10 µM
Cc1nc(N)sc1C(=O)Nc1ccc(F)cc1 | < 10%

tested on: Escherichia coli; experiment: Antibacterial activity against Escherichia coli ATCC 25922 assessed as growth inhibition after 48 hrs by two-fold serial dilution assay; assay type: functional; details: ATCC 25922, 48 h
Procedure, shortened: (§3)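 Twofold serial broth dilution run on compounds giving inhibition zones of 13 mm or more. Organisms pre-grown in suitable broth at 37 °C, 24 h for bacteria and 48 h for fungi. Dilution series 200, 100, 50, 25, 12.5, 6.25. Each 5 mL tube inoculated with 0.1 mL and incubated 37 °C for 48 h. Tubes scored for presence or absence of growth.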

MIC | SMILES
50 mg/L (≈ 199 µM) | Cc1nc(N)sc1C(=O)Nc1ccc(F)cc1

tested on: SK-MEL-2; experiment: Cytotoxicity against human SK-MEL-2 cells assessed as growth inhibition at 10 uM after 48 hrs by SRB assay; assay type: functional; details: SK-MEL-2, 48 h, read-out: GI; procedure, shortened: as §1

SMILES | inhibition of growth at 10 µM
Cc1nc(N)sc1C(=O)Nc1ccc(F)cc1 | 67.3%

tested on: not listed separately; experiment: Cytotoxicity against human UO31 cells assessed as growth inhibition at 10 uM after 48 hrs by SRB assay; assay type: functional; details: UO-31, 48 h, read-out: GI; procedure, shortened: as §1

SMILES | inhibition of growth at 10 µM
Cc1nc(N)sc1C(=O)Nc1ccc(F)cc1 | 11.8%

tested on: Bacillus spizizenii; experiment: Antibacterial activity against Bacillus subtilis ATCC 6633 assessed as growth inhibition after 48 hrs by two-fold serial dilution assay; assay type: functional; details: ATCC 6633, 48 h; procedure, shortened: as §3

MIC | SMILES
25 mg/L (≈ 99.5 µM) | Cc1nc(N)sc1C(=O)Nc1ccc(F)cc1

tested on: RPMI-8226; experiment: Cytotoxicity against human RPMI8226 cells assessed as growth inhibition at 10 uM after 48 hrs by SRB assay; assay type: functional; details: RPMI-8226, 48 h, read-out: GI; procedure, shortened: as §1

SMILES | inhibition of growth at 10 µM
Cc1nc(N)sc1C(=O)Nc1ccc(F)cc1 | < 10%

tested on: Bacillus spizizenii; experiment: Antibacterial activity against Bacillus subtilis ATCC 6633 assessed as growth inhibition at 1 mg/mL after 24 hrs by agar-cup diffusion method; assay type: functional; details: ATCC 6633, 24 h, read-out: DIZ; procedure, shortened: as §2

SMILES | zone of inhibition at 1000 µg/mL
Cc1nc(N)sc1C(=O)Nc1ccc(F)cc1 | > 13 mm

tested on: T47D; experiment: Cytotoxicity against human T47D cells assessed as growth inhibition at 10 uM after 48 hrs by SRB assay; assay type: functional; details: read-out: GI; procedure, shortened: as §1

SMILES | inhibition of growth at 10 µM
Cc1nc(N)sc1C(=O)Nc1ccc(F)cc1 | < 10%

tested on: HOP-92; experiment: Cytotoxicity against human HOP92 cells assessed as growth inhibition at 10 uM after 48 hrs by SRB assay; assay type: functional; details: HOP-92, 48 h, read-out: GI; procedure, shortened: as §1

SMILES | inhibition of growth at 10 µM
Cc1nc(N)sc1C(=O)Nc1ccc(F)cc1 | < 10%

tested on: Staphylococcus aureus; experiment: Antibacterial activity against Staphylococcus aureus ATCC 6538 assessed as growth inhibition after 48 hrs by two-fold serial dilution assay; assay type: functional; details: ATCC 6538, 48 h; procedure, shortened: as §3

MIC | SMILES
12.5 mg/L (≈ 49.7 µM) | Cc1nc(N)sc1C(=O)Nc1ccc(F)cc1

tested on: MOLT-4; experiment: Cytotoxicity against human MOLT4 cells assessed as growth inhibition at 10 uM after 48 hrs by SRB assay; assay type: functional; details: MOLT-4, 48 h, read-out: GI; procedure, shortened: as §1

SMILES | inhibition of growth at 10 µM
Cc1nc(N)sc1C(=O)Nc1ccc(F)cc1 | < 10%

tested on: Escherichia coli; experiment: Bactericidal activity against Escherichia coli ATCC 25922 after 18 hrs; assay type: functional; details: ATCC 25922, 18 h
Procedure, shortened: (§4)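 Continuation of the broth-dilution MIC test. A loopful from each tube without visible growth spread on a quarter of a Mueller-Hinton agar plate and incubated 18 h. Lowest concentration giving no growth on subculture taken as the MBC.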

SMILES | MBC
Cc1nc(N)sc1C(=O)Nc1ccc(F)cc1 | 100 mg/L (≈ 398 µM)

tested on: Staphylococcus aureus; experiment: Bactericidal activity against Staphylococcus aureus ATCC 6538 after 18 hrs; assay type: functional; details: ATCC 6538, 18 h; procedure, shortened: as §4

SMILES | MBC
Cc1nc(N)sc1C(=O)Nc1ccc(F)cc1 | 25 mg/L (≈ 99.5 µM)

tested on: MDA-MB-468; experiment: Cytotoxicity against human MDA-MB-468 cells assessed as growth inhibition at 10 uM after 48 hrs by SRB assay; assay type: functional; details: MDA-MB-468, 48 h, read-out: GI; procedure, shortened: as §1

SMILES | inhibition of growth at 10 µM
Cc1nc(N)sc1C(=O)Nc1ccc(F)cc1 | 9.63%

tested on: not listed separately; experiment: Cytotoxicity against human NCI-ADR-RES cells assessed as growth inhibition at 10 uM after 48 hrs by SRB assay; assay type: functional; details: read-out: GI; procedure, shortened: as §1

SMILES | inhibition of growth at 10 µM
Cc1nc(N)sc1C(=O)Nc1ccc(F)cc1 | 2.36%

tested on: SF-268; experiment: Cytotoxicity against human SF268 cells assessed as growth inhibition at 10 uM after 48 hrs by SRB assay; assay type: functional; details: SF-268, 48 h, read-out: GI; procedure, shortened: as §1

SMILES | inhibition of growth at 10 µM
Cc1nc(N)sc1C(=O)Nc1ccc(F)cc1 | < 10%

tested on: PC-3; experiment: Cytotoxicity against human PC3 cells assessed as growth inhibition at 10 uM after 48 hrs by SRB assay; assay type: functional; details: PC-3, 48 h, read-out: GI; procedure, shortened: as §1

SMILES | inhibition of growth at 10 µM
Cc1nc(N)sc1C(=O)Nc1ccc(F)cc1 | < 10%

tested on: Staphylococcus aureus; experiment: Antibacterial activity against Staphylococcus aureus ATCC 6538 assessed as growth inhibition at 1 mg/mL after 24 hrs by agar-cup diffusion method; assay type: functional; details: ATCC 6538, 24 h, read-out: DIZ; procedure, shortened: as §2

SMILES | zone of inhibition at 1000 µg/mL
Cc1nc(N)sc1C(=O)Nc1ccc(F)cc1 | > 13 mm

tested on: IGROV-1; experiment: Cytotoxicity against human IGROV1 cells assessed as growth inhibition at 10 uM after 48 hrs by SRB assay; assay type: functional; details: IGROV-1, 48 h, read-out: GI; procedure, shortened: as §1

SMILES | inhibition of growth at 10 µM
Cc1nc(N)sc1C(=O)Nc1ccc(F)cc1 | < 10%

tested on: CCRF-CEM; experiment: Cytotoxicity against human CCRF-CEM cells assessed as growth inhibition at 10 uM after 48 hrs by SRB assay; assay type: functional; details: read-out: GI; procedure, shortened: as §1

SMILES | inhibition of growth at 10 µM
Cc1nc(N)sc1C(=O)Nc1ccc(F)cc1 | < 10%

tested on: UACC-62; experiment: Cytotoxicity against human UACC62 cells assessed as growth inhibition at 10 uM after 48 hrs by SRB assay; assay type: functional; details: UACC-62, 48 h, read-out: GI; procedure, shortened: as §1

SMILES | inhibition of growth at 10 µM
Cc1nc(N)sc1C(=O)Nc1ccc(F)cc1 | 3.24%

tested on: SNB-75; experiment: Cytotoxicity against human SNB75 cells assessed as growth inhibition at 10 uM after 48 hrs by SRB assay; assay type: functional; details: SNB-75, 48 h, read-out: GI; procedure, shortened: as §1

SMILES | inhibition of growth at 10 µM
Cc1nc(N)sc1C(=O)Nc1ccc(F)cc1 | 5.4%

tested on: HCC 2998; experiment: Cytotoxicity against human HCC2998 cells assessed as growth inhibition at 10 uM after 48 hrs by SRB assay; assay type: functional; details: HCC 2998, 48 h, read-out: GI; procedure, shortened: as §1

SMILES | inhibition of growth at 10 µM
Cc1nc(N)sc1C(=O)Nc1ccc(F)cc1 | 11.8%

tested on: Bacillus spizizenii; experiment: Bactericidal activity against Bacillus subtilis ATCC 6633 after 18 hrs; assay type: functional; details: ATCC 6633, 18 h; procedure, shortened: as §4

SMILES | MBC
Cc1nc(N)sc1C(=O)Nc1ccc(F)cc1 | 50 mg/L (≈ 199 µM)

tested on: NCI-H322M; experiment: Cytotoxicity against human NCI-H322M cells assessed as growth inhibition at 10 uM after 48 hrs by SRB assay; assay type: functional; details: read-out: GI; procedure, shortened: as §1

SMILES | inhibition of growth at 10 µM
Cc1nc(N)sc1C(=O)Nc1ccc(F)cc1 | 2.56%

tested on: Pseudomonas aeruginosa; experiment: Antibacterial activity against Pseudomonas aeruginosa ATCC 27853 assessed as growth inhibition at 1 mg/mL after 24 hrs by agar-cup diffusion method; assay type: functional; details: ATCC 27853, 24 h, read-out: DIZ; procedure, shortened: as §2

SMILES | zone of inhibition at 1000 µg/mL
Cc1nc(N)sc1C(=O)Nc1ccc(F)cc1 | > 13 mm

tested on: SW-620; experiment: Cytotoxicity against human SW620 cells assessed as growth inhibition at 10 uM after 48 hrs by SRB assay; assay type: functional; details: SW-620, 48 h, read-out: GI; procedure, shortened: as §1

SMILES | inhibition of growth at 10 µM
Cc1nc(N)sc1C(=O)Nc1ccc(F)cc1 | < 10%

tested on: MCF7; experiment: Cytotoxicity against human MCF7 cells assessed as growth inhibition at 10 uM after 48 hrs by SRB assay; assay type: functional; details: MCF7, 48 h, read-out: GI; procedure, shortened: as §1

SMILES | inhibition of growth at 10 µM
Cc1nc(N)sc1C(=O)Nc1ccc(F)cc1 | 2.21%
